Screens (PubChem)
This is a sample that favours compounds with a hit; in the whole collection about 2.9% have one here.
CaV13 FRET inh: Disruptors of the CACNA1D IQ motif to Ca2+-dependent inactivation inhibitor domain association, primary screening, Förster resonance energy transfer in intact living …; AID 743397; inhibition, % at 12.3 µM; HEK cells, CFP/YFP FRET ICDI-IQ, plate reader, 10 min; percent FRET-ratio fall versus neutral wells; hit rate 0.098% among 340,000;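 active = mean replicate inhibition of at least 30% and at least 1% of replicates passing that level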;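 also: 0% = median of the neutral control wells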
ADAM10 inh: inhibitors of human ADAM10; O14672; recombinant ADAM10, EDANS/DABCYL FRET peptide cleavage, 3 h; inhibition, % at 7 µM; hit rate 0.62% among 370,000;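 active = inhibition above a per-campaign cutoff equal to the mean of compounds falling between control-based bounds plus 3 SD, cut at about 20% in these data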;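 also: 0% = DMSO wells while the 100% control is not disclosed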
ADAM17 inh: ADAM17 inhibition, QFRET primary screen. P78536. inhibition, % at 6.95 µM. AID 720648. hit rate 0.83% among 370,000. recombinant ADAM17, EDANS/DABCYL FRET peptide cleavage;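 active = inhibition above the mean of compounds lying between control limits plus 3 SD, set per campaign, cut at about 8.5% in these data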;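 also: 0% = DMSO-only wells as the low control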
Arr AP2 block: inhibitors of human beta-arrestin and AP2 interaction; hit rate 0.31% among 340,000; FITC-arrestin peptide / GST-AP2 beads, flow cytometry; AP2 beta2 appendage carries R879A mutation; AID 504490; inhibition, % at 10 µM;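 active = inhibition above a set limit, near 3 SD of compounds lacking own fluorescence, cut at about 54% in these data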;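 also: plate controls were DMSO wells for no effect and 5 µM unlabelled arrestin peptide for full effect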
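Test system: GST-tagged AP2 beta2-adaptin appendage (R879A) on 4 µm glutathione beads; also added: fluorescein-tagged arrestin peptide at 50 nM final; timing: 12 min plus 1 h, RT; signal: flow cytometry, FL1 (488/535 nm); read-out: percent drop in bead-associated FITC signal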
FAS-TE inh: blocks the thioesterase domain of human fatty acid synthase; P49327; recombinant FAS-TE, OMFH fluorogenic substrate, fluorescence endpoint; inhibition, % at 15 µM; hit rate 0.67% among 360,000;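 active = compounds whose normalised, plate-corrected inhibition of enzyme fluorescence in the single-dose primary screen is 50% or more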;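 also: 0% = DMSO with enzyme and 100% = substrate without enzyme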
CendR NRP1 mod: modulators of CendR peptide binding to human neuropilin-1 | O14786 | FAM-RPARPAR peptide binding to NRP-1, fluorescence polarization | inhibition, % at 25 µM | hit rate 0.85% among 360,000 | AID 602438;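 active = inhibition or corrected inhibition above about 18%, plus a signal ratio from 0.5 to 1.5, limit read from the data, passing the limit was not always enough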
Starred values were filed as active, the others as inactive; i = inactive; / = no result shown; + = active, no number.

SMILES | CaV13 FRET inh | ADAM10 inh | ADAM17 inh | Arr AP2 block | FAS-TE inh | CendR NRP1 mod
Cc1occc1C(=O)NC(C)CCc1ccccc1 (stereo not given) | / | -6.0 | -3.5 | -4.0 | 2.8 | 24.5*
COc1ccc(/C=C2\SC(=S)N(CC(=O)OCC(=O)Nc3ccc(C)cc3Cl)C2=O)cc1 | -1.7 | 2.4 | -4.4 | -6.6 | 1.2 | 33.5*
O=c1cc(N2CCN(c3ccnc4cc(Cl)ccc34)CC2)[nH]c(=O)n1C1CCCCC1 | / | -1.5 | -0.7 | / | / | /
CC(C)(C)OC(=O)N1CCN(C(=O)c2[nH]cnc2C(=O)NCC(=O)OCc2ccccc2)CC1 | 1.9 | -1.7 | -1.7 | 27.8 | -7.8 | 12.3
O=S(=O)(c1cccs1)N1CCCc2nc(-c3ccccc3)ccc21 | -5.8 | -2.4 | -2.2 | / | / | /
CC1(C)CC(CCNC(=O)CCl)(c2ccccc2)CCO1 (stereo not given) | -2.9 | 1.7 | 0.3 | 6.1 | -4.0 | 26.2*
Cc1ccc(C(=O)NC(C)CCc2ccccc2)cc1[N+](=O)[O-] (stereo not given) | -4.1 | 6.8 | 8.1 | 7.4 | 74.5* | 2.2
Cc1cccc(NC(=O)Nc2nc3ncccn3c2-c2ccc(F)cc2)c1 | / | -140.2 | -37.2 | / | / | /
Nc1cc(=O)n(Cc2ccccc2)c(N)c1C(=O)NCc1ccccc1 | -1.5 | -14.6 | -6.0 | / | / | /
O=S(=O)(c1ccc(F)cc1)N1CCC(c2nc3ccccc3o2)CC1 | / | -1.8 | -1.8 | / | / | /
O=C1NC[C@H](c2ccccc2)OC(=O)[C@@H](Cc2ccc(F)cc2)CC/C=C/C[C@H]1CC(=O)N(CCO)Cc1ccccc1 | -6.3 | 13.5 | 5.7 | / | 20.6 | -3.1
C=CCN(CC#Cc1cccnc1)Cc1ccc(OC)cc1OC | / | -8.8 | -3.3 | / | / | /
CCCCn1nc(NC(=O)c2cccs2)c2cc3cc(OC)ccc3nc21 | 54.2* | -137.2 | -44.7 | -5.7 | 18.9 | -16.6
CC(=O)c1cccc(NC(=O)C(C)OC(=O)c2cc(C)oc2C)c1 (stereo not given) | / | -3.1 | 6.1 | -3.8 | -1.2 | -13.2
O=C(O)c1cccc2c1Cc1cc(Cl)ccc1-2 | -7.6 | 2.9 | -0.2 | -18.2 | -3.8 | 24.8*
CC(=O)NNC(=O)CN1C(=O)/C(=C/c2ccccc2)SC1=S | -6.5 | 11.2 | -2.0 | -9.5 | -3.0 | 10.7
CCOC(=O)CC(=O)Nc1ncnc2c1C(c1ccccc1)c1c(ccc3ccccc13)O2 (stereo not given) | -4.1 | 5.3 | 1.4 | -2.0 | 12.8 | 23.7*
CC(=O)NC(c1ccccc1)c1nc(-c2cnc3ccccc3c2)cs1 (stereo not given) | -4.8 | -16.2 | -9.1 | / | -4.6 | -8.6
COc1ccc(CNC(=O)COc2cc3c(c4oc(=O)cc(C)c24)CCC(C)(C)O3)c(OC)c1 | / | i | -147.5 | / | 26.0 | 3.3
c1ccc(CSc2nnc(-c3ccncc3)o2)cc1 | -4.8 | 4.8 | -0.6 | 8.7 | -7.6 | 26.2*
CC(C)(C)OC(=O)N1CCN(C(=O)c2[nH]cnc2C(=O)NCc2ccccc2)CC1 | -1.9 | -1.5 | 2.5 | 23.7 | -8.3 | 33.4*
O=C(CCCC1=NS(=O)(=O)c2ccccc2N1)N1CCN(c2ccccc2Cl)CC1 | / | 3.5 | -0.8 | / | / | /
Cc1ccccc1N1C(=O)c2ccccc2NC1c1ccncc1 (stereo not given) | / | -196.2 | -63.4 | 40.0 | -2.2 | 28.0*
COC(=O)C1CCCN(C(=O)C2CCN(S(=O)(=O)c3cccc4cccnc34)CC2)C1 (stereo not given) | / | -4.0 | -0.9 | / | / | /
CN[C@@H](CO)C(=O)NC[C@H]1O[C@@H](n2cc(C)c(=O)[nH]c2=O)C[C@@H]1O | -6.7 | -10.2 | -5.5 | / | -10.0 | -1.9
SMILES | CaV13 FRET inh | ADAM10 inh | ADAM17 inh | Arr AP2 block | FAS-TE inh | CendR NRP1 mod
CC(C)CNc1oc(-c2ccccc2Cl)nc1C#N | 4.6 | -58.8 | -22.0 | 4.6 | 9.7 | 25.7*
CCCn1nc2cc(C(=O)NCCc3ccc(C)cc3)ccc2c1OCC | 5.4 | i | -194.9 | -7.1 | 0.9 | 25.5*
CCN(CC(=O)Nc1c(F)cccc1F)C(=O)CCN1C(=O)C2CC=CCC2C1=O (stereo not given) | -2.2 | -6.8 | -2.2 | 6.8 | -9.4 | 4.7
COc1ccccc1/C=C/C(=O)OCC(=O)c1c[nH]c2ccccc12 | -3.4 | -48.7 | -11.3 | 0.4 | 14.6 | 7.5
CCCN(CC1CC1)c1nc(C)nc2c1nnn2Cc1ccccc1 | / | 4.9 | 1.8 | / | / | /
CCC1(C(=O)O)NC(c2cc(OC)ccc2O)C2C(=O)N(Cc3ccccc3)C(=O)C21 (stereo not given) | 2.4 | 21.9* | 1.0 | -9.1 | -5.3 | 3.5
Cc1csc(NC(C)c2nc3cc(C(F)(F)F)ccc3n2CCOCCO)n1 (stereo not given) | -8.2 | -6.5 | -2.7 | 5.2 | -5.9 | 32.9*
Cc1c[nH]c2cccc(-c3ccc(Cl)cc3Cl)c12 | / | 3.6 | 2.2 | / | / | /
CCc1c(C)nc2ncnn2c1N1CCCC(C(=O)Nc2ccc(NC(C)=O)cc2)C1 (stereo not given) | / | -1.9 | -0.8 | -8.8 | -7.1 | 29.2*
CN1CCN(c2ccc(S(=O)(=O)N3CCCCC3)cn2)CC1 | -4.2 | -13.9 | -4.7 | -120.6 | -9.1 | -11.4
COc1ccccc1N(C(=O)c1ccco1)C(C(=O)NC1CCCCC1)c1cc(OC)c(OC)c(OC)c1 (stereo not given) | -3.7 | -1.1 | -5.5 | 20.6 | -0.9 | 26.5*
O=C(CCCC(=O)OCC(=O)c1cccs1)Nc1ccc(F)cc1 | 5.1 | 8.1 | -1.6 | -1.1 | -7.8 | -10.5
CC(C)(C)N1C(=O)[C@H]2[C@@H](c3ccc(Br)cc3)N3C(=O)N(c4cccc(Br)c4)C(=O)[C@@]3(Cc3ccccc3)[C@H]2C1=O | / | / | / | 17.8 | 85.7* | -5.2
N#C/C(=C\c1ccccc1)C(=O)OCC(=O)N1CCCC1 | 4.4 | -9.8 | -4.0 | -20.8 | -1.5 | 23.7*
CN(C)c1cccc(-c2cnc(N3CCC(C(N)=O)CC3)nc2)c1 | / | -12.8 | -4.9 | / | / | /
CNC(=O)Nc1ccccc1C(=O)NCc1ccccc1 | -2.1 | -3.0 | -1.7 | 0.4 | -1.1 | 27.1*
CC(=O)N1CCN(c2ccc(N3CCN(C(C)=O)[C@H](C)C3)c(C)c2)[C@H](C)C1 | -11.6 | -6.3 | 4.4 | / | / | /
CCOc1ccc(N=c2oc3cc(O)ccc3cc2C(=O)NCC2CCCO2)cc1 (stereo not given) | 22.9 | i | -279.6 | 6.5 | -4.0 | -4.0
CCCCCn1c(N2CCN(c3cccc(Cl)c3)CC2)nc2c1c(=O)[nH]c(=O)n2C | -5.5 | 7.6 | -3.1 | 0.2 | 29.2 | 28.1*
